Compound activity from PubChem BioAssay.
A selection: hits, their analogues and other compounds. The true share with any hit is near 3.3%.
rCAG binder = r(CAG) repeat RNA binding | inhibition, % at 3 µM | TO-PRO-1 dye displacement fluorescence | actives 1.3% (n = 370,000);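 active = inhibition above the plate cutoff, the mean of all test compounds on that plate plus 3 SD, cut at about 35% in these data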;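 note: higher means more dye released from RNA so lower well fluorescence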
SIAE inh = human SIAE inhibition, primary screen | Q9HAT2 | SIAE FP-Rh probe binding, fluorescence polarization | actives 0.69% (n = 370,000) | inhibition, % at 9.66 µM;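 active = inhibition above a cutoff: mean of compounds within the control limits plus 3 SD of those, cut at about 17% in these data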
ABHD4 inh = ABHD4 (mouse) inhibition, primary FP screen; Q8VD66; purified mABHD4, FP-Rh probe fluorescence polarization; inhibition, % at 8.92 µM; actives 0.54% (n = 370,000);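 active = inhibition exceeding the mean over every tested compound plus 3 SD, cut at about 30% in these data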
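Assay system: wild-type mouse ABHD4 protein; compound: single nominal dose of 8.92 µM, 0.89% DMSO final; schedule: 45 min + 60 min at 25 °C; measured by: FP readout, ex 525 nm / em 598 nm; evaluation: % inhibition of FP-Rh probe binding versus controls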
PRMT1 inh = blocks human protein arginine methyltransferase 1; AID 652257; Q99873; actives 1.3% (n = 370,000); inhibition, % at 2.79 µM; recombinant PRMT1, activity-based probe fluorescence polarization;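 active = inhibition above about 21% made by adding two undisclosed values, limit read from the data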
HTRA1 inhibitor = blocks human HTRA1 serine peptidase | Q92743 | actives 0.5% (n = 340,000) | recombinant HTRA1, FP-rhodamine activity-based probe, fluorescence polarization | AID 504803 | inhibition, % at 5.96 µM; in the data active = inhibition above about 36%
Target sequence (Q92743 whole entry, looked up): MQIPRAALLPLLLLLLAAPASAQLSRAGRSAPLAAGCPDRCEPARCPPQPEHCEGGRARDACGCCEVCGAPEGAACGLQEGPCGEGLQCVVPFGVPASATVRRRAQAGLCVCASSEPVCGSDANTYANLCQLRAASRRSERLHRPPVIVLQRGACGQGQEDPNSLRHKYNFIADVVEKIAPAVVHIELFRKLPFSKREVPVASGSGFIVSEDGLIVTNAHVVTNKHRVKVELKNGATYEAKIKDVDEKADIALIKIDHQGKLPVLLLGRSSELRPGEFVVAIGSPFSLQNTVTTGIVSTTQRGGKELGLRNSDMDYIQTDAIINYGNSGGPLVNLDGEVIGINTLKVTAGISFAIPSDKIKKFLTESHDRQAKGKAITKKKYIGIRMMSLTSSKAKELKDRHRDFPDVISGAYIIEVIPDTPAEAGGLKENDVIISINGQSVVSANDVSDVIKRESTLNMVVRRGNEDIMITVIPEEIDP
HTRA1 inh conf = confirmation of human HTRA1 inhibitors. recombinant HTRA1, FP-rhodamine activity-based probe, fluorescence polarization. AID 540248. inhibition, % at 5.96 µM. actives 66% (n = 1,600). shares compounds with HTRA1 inhibitor;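 active = mean inhibition over three repeats above a set limit taken from the earlier primary screen, cut at about 37% in these data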;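 note: inhibitors block probe binding so polarization drops and inhibition rises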
Numbers stand for hits; 0 = inactive; - = no result shown.

SMILES | rCAG binder | SIAE inh | ABHD4 inh | PRMT1 inh | HTRA1 inhibitor | HTRA1 inh conf
COc1cccc(CNc2ccc(N3CCCCC3)cc2)c1OC | 0 | 0 | 0 | 0 | 59 | 0
Cc1cc(C)c(S(=O)(=O)/N=C2/C=C(SCC(=O)O)C(=O)c3ccccc32)cc1C | - | - | - | - | 54 | 0
CCCCCCCCCCCCCCCC[n+]1ccc(/C=N/O)cc1 | 0 | 68 | 51 | 0 | 61 | 81
NC(=S)NN=Cc1nccc2c(C(F)(F)C(F)(F)C(F)(F)F)cccc12 | 0 | 0 | 0 | 0 | 68 | 64
CCC(=O)NC(c1cc(Cl)c2cccnc2c1O)C(C)C (stereo unspecified) | 0 | 0 | 0 | 0 | 53 | 58
COc1ccc(CC(=O)Nc2ccc(C(=O)NC(C)(C)C)cc2)cc1OC | 0 | 0 | 0 | 0 | 0 | -
C[C@H]1[C@@H](NC(=O)c2ccc(C(F)(F)F)cc2)CC[C@@]23CCCN2C(=O)CCC[C@@H]13 | - | 0 | 0 | 0 | - | -
COC(=O)[C@@]12CCCCC3=C1N(CCC3)C(=O)[C@H]2CC(=O)N1CCSCC1 | 0 | 0 | 0 | 0 | - | -
COc1ccc(-c2cc(-c3nnc(SCC(=O)Nc4ccc(-c5nc6ccc(C)cc6s5)cc4)n3N)[nH]n2)cc1 | 0 | 0 | 0 | 0 | - | -
Cc1ccc(-c2nn(-c3ccccc3)cc2C(=O)N2CCOCC2)cc1 | 0 | 0 | 0 | 0 | 36 | 0
Cc1cc(NC(c2ccc(Cl)cc2)c2ccc3cccnc3c2O)no1 (stereo unspecified) | 0 | 0 | 0 | 0 | 48.5 | 50.7
CCCC(=O)NC(c1ccc(C(C)C)cc1)c1ccc2cccnc2c1O (stereo unspecified) | 0 | 0 | 0 | 0 | 52.0 | 54.3
Cc1ccc(S(=O)(=O)Nc2ccc3oc(=O)sc3c2)c(C)c1 | 0 | 0 | 0 | 59 | 37 | 0
O=C(N/N=C/c1ccc([N+](=O)[O-])s1)c1cccc(Br)c1 | 0 | 0 | 0 | 0 | 44.9 | 45.5
Cc1cc(C)cc(NC(=O)N2CCN(Cc3nc4ccccc4c(=O)[nH]3)CC2)c1 | 0 | 0 | 0 | 0 | - | -
Cc1nn(-c2ccc(F)cc2)c2nc(N)c(C#N)c(-c3ccc(O)c(O)c3)c12 | 0 | 0 | 0 | 0 | 59 | 62
O=C(Oc1coc(CSc2nnc(NC(=O)C3CC3)s2)cc1=O)c1ccccc1 | 0 | 0 | 0 | 0 | 0 | -
COc1ccc2[nH]cc(CC(=O)O)c2c1 | 0 | 0 | 0 | 0 | 0 | -
CCCCn1c(/C=N/Nc2nc3ccccc3[nH]2)nc2ccccc21 | 0 | 0 | 0 | 0 | 41.0 | 59.0
CCCC(=O)NC(c1ccccc1Cl)c1ccc2cccnc2c1O (stereo unspecified) | 0 | 0 | 0 | 0 | 37.8 | 39.8
COc1ccc(C(C#N)=C2C=C(Cl)C(=NO)C=C2Cl)cc1 | 0 | 0 | 0 | 0 | 0 | -
CCOc1ccc(CNc2ccc(N3CCCC3)cc2)cc1 | - | - | - | - | 57.8 | 0
O=C(O)C1Nc2c(Cl)cc(Cl)cc2C2C=CCC12 (stereo unspecified) | - | - | - | - | 55 | 49
CC(=O)Oc1cc(C(=O)OCC(=O)N2CCc3ccccc3C2)cc(OC(C)=O)c1OC(C)=O | 0 | 0 | 0 | 0 | 58.8 | 82.5
CCC(Sc1ccc(C(=O)O)cc1)C(=O)O (stereo unspecified) | 0 | 0 | 0 | 0 | 0 | -
SMILES | rCAG binder | SIAE inh | ABHD4 inh | PRMT1 inh | HTRA1 inhibitor | HTRA1 inh conf
Cc1ccc(NC(=O)[C@H]2CC(=O)O[C@@H]2c2ccccc2)c(C)c1 | 0 | 0 | 0 | 0 | - | -
COC(=O)[C@]12C[C@H](CC(=O)NCc3ccc(OC)c(OC)c3)C(=O)N(Cc3cccc4ccccc34)C1=C[C@H](C1CCCC1)O[C@@H]2C | 0 | 0 | 0 | 0 | - | -
O=[N+]([O-])c1ccccc1N/N=C/c1cccc(O)c1O | 0 | 0 | 0 | 0 | 47.8 | 0
Cc1cccc(C)c1NC(=O)c1c(O)c2ccccc2[nH]c1=O | 0 | 0 | 0 | 0 | 0 | -
COc1ccccc1C(=O)NCCCCNC(=O)c1ccccc1OC | 0 | 0 | 0 | 0 | 0 | -
CC1(C(=O)NS(=O)(=O)c2ccc(Cl)cc2)CCN1C(=O)Cc1ccccc1 (stereo unspecified) | 0 | 0 | 0 | 0 | - | -
COc1ccc(/C=C2\Oc3cc(OCC(=O)N4CCC[C@H]4C(=O)O)ccc3C2=O)c(OC)c1 | - | - | - | - | 0 | -
CCN(CC)C(=O)CC[C@H]1CC[C@]2(CCCN(C3CCCCC3)C2)O1 | 0 | 0 | 0 | 0 | - | -
Cc1nn(-c2ccccc2)c2c1C(c1ccc(O)c(O)c1)N1C(=N2)C(Nc2ccccc2)=Nc2ccccc21 (stereo unspecified) | 0 | 0 | 0 | 0 | 50 | 53
C[C@@H]1OC(c2ccccc2)N(C)[C@H]2C[C@H]3c4[nH]c5cccc(-c6ccccc6)c5c4CCN3C[C@@H]12 (stereo partly specified) | 0 | 0 | 0 | 0 | - | -
Cc1ccsc1C=Nc1ccc(O)cc1 | - | - | - | - | 51.4 | 0
CCC(=O)NC(c1ccc(C)cc1)c1ccc2cccnc2c1O (stereo unspecified) | 0 | 0 | 0 | 0 | 64.4 | 75.7
